Measured values pooled from the literature.
Each line is one published result; the experiments were not run side by side.
RET V804L: Proto-oncogene tyrosine-protein kinase receptor Ret (RET, Homo sapiens, UniProt P07949, V804L)
RET V804M: Proto-oncogene tyrosine-protein kinase receptor Ret (RET, Homo sapiens, UniProt P07949, V804M)
RET M918T: Proto-oncogene tyrosine-protein kinase receptor Ret (RET, Homo sapiens, UniProt P07949, M918T)

Cc1noc([C@H]2C[C@@H](c3ccc(C(F)(F)F)cc3)CN(C(=O)N3CCS(=O)(=O)C3)C2)n1  remaining binding (RET V804L; cell-free assay; competition with immobilised ligand; 1 µM): 100%
O=C(c1ccc(Nc2ncc(Cl)c(-c3cc4ccccc4s3)n2)cc1)N1CCC(N2CCCC2)CC1  remaining binding (RET V804M; binding; competition with immobilised ligand; 1 µM): 37%
COc1cnc(Nc2cccc(S(N)(=O)=O)c2)nc1N1CCN(c2ccccc2)C(=O)C1  remaining binding (RET M918T; binding; competition with immobilised ligand; 1 µM): 100%
N#Cc1ccc(Nc2ccc3[nH]c(=O)[nH]c3c2)c(Cl)c1  remaining binding (RET V804M; cell-free assay; competition with immobilised ligand; 1 µM): 93%
Nc1ncc2c(n1)-c1c([nH]c3ccc(C#CC4CC4)cc13)CCCC2  remaining binding (RET M918T; binding; competition with immobilised ligand; 1 µM): 100%
C[C@@H](c1ccc(-n2cnc3c(N)ncnc32)cc1)N1CCc2nn(C)c(Cc3ccccc3)c2C1=O  remaining binding (RET M918T; binding; competition with immobilised ligand; 0.1 µM): 98%
O=C(Nc1c[nH]nc1C(=O)NC1CCNCC1)c1cc(F)cc(F)c1  remaining binding (RET V804M; binding; competition with immobilised ligand; 1 µM): 99%
COc1ccnn2ncc(-c3ccnc(N(C)C)n3)c12  remaining binding (RET M918T; binding; 1 µM): 100%
O=C(c1ccc(Nc2ncc(Cl)c(-c3ccc(Cl)s3)n2)cc1)N1CCC(N2CCCC2)CC1  remaining binding (RET V804M; binding; competition with immobilised ligand; 1 µM): 12%
FC(F)(F)c1ccc2c(c1)nc(-c1cccnc1)n2C1CC1  remaining binding (RET V804L; cell-free assay; competition with immobilised ligand; 1 µM): 81%
CNC(=O)[C@@H]1CC[C@@H](n2c(-c3ccc4cnccc4c3)nc3ccc(C(=O)NCc4cccc(C(N)=O)c4)cc32)C1  remaining binding (RET M918T; binding; competition with immobilised ligand; 1 µM): 98%
N[C@@H]1CCN(c2nccc(-c3cnn4ncccc34)n2)C1  remaining binding (RET M918T; binding; 1 µM): 94%
O=C(NCCCN1CCOCC1)c1ccc(Nc2nccc(-c3cc4ccccc4s3)n2)cc1  remaining binding (RET M918T; binding; competition with immobilised ligand; 1 µM): 93%
CCC(=O)N[C@H]1CC[C@@H](C(=O)N(C)c2ccc(-c3nc4ccccc4o3)cc2)C1  remaining binding (RET V804M; cell-free assay; competition with immobilised ligand; 1 µM): 100%
C[C@H]1CCN(c2nccc(-c3cnn4ncccc34)n2)C1  remaining binding (RET M918T; binding; 1 µM): 100%
COc1cc(-c2cn(C3CCc4c(F)cccc4N(CC(F)(F)F)C3=O)nn2)ccc1-n1cnc(C)c1 (stereo not shown)  remaining binding (RET M918T; cell-free assay; competition with immobilised ligand; 1 µM): 100%
F[C@@H]1CCN(c2nccc(-c3cnn4ncccc34)n2)C1  remaining binding (RET V804L; binding; 1 µM): 100%
CO[C@@H](C)c1c(Nc2ccc([C@H](N(C)C(=O)C3CCS(=O)(=O)CC3)C(F)(F)F)cc2)cnc2cc(Cl)nn12  remaining binding (RET V804M; cell-free assay; competition with immobilised ligand; 1 µM): 94%
CN(C)c1ncc(F)c(-c2cnn3ncccc23)n1  remaining binding (RET V804M; binding; 1 µM): 100%
